Measured values collected from several papers.
Each line is one published result; the experiments were not run side by side.

CCN(CC)CCCOc1ccc2c(=O)c3c([nH]c2c1)CCCC3  microsomal CLint (metabolic stability; human, liver microsomes; 1 µM, pH 7.4): 5.53 µL/min/mg
Cc1cc(S(=O)(=O)NC2CC(N3CCN(CC4CCN(c5ccc6c(c5F)n(C)c(=O)n6C5CCC(=O)NC5=O)CC4)CC3)C2)ccc1Nc1ncc(C(F)(F)F)c(N2CCCC(C)(O)C2)n1 (stereo not drawn)  scaled CLint (metabolic stability; rat, liver microsomes; 1 µM): < 21 mL/min/kg
COc1ccc2c(c1)CN(C(=O)CCN1CCC(Cc3ccccc3)CC1)CC[S@@+]2[O-]  clearance (male human, plasma; intravenous, 0.05 mg/kg, healthy volunteers): 203 mL/min
COCC(=O)N1CCC[C@H](C(=O)NCc2nc(-c3ccccc3)cs2)C1  scaled CLint (metabolic stability; male Sprague-Dawley rat, hepatocytes; 0.5 µM): 32 mL/min/kg
CC(C)C[C@H](NC(=O)[C@H](CC(C)C)NC(=O)[C@H](Cc1c[nH]c2ccccc12)NC(=O)[C@H](CCC(=O)O)NC(=O)[C@@H](NC(=O)[C@H](Cc1ccccc1)NC(=O)[C@H](CCC(=O)O)NC(=O)[C@H](CCCCNC(=O)COCCOCCNC(=O)COCCOCCNC(=O)CC[C@H](NC(=O)CCCCCCCCCCCCCCCCCCC(=O)O)C(=O)O)NC(=O)[C@H](C)NC(=O)[C@H](CCCCN)NC(=O)[C@H](CCCCN)NC(=O)[C@H](CCC(=O)O)NC(=O)[C@H](CC(=O)O)NC(=O)[C@H](CC(C)C)NC(=O)[C@H](Cc1ccc(O)cc1)NC(=O)[C@H](CCCCN)NC(=O)[C@H](CO)NC(=O)[C@H](Cc1ccc(O)cc1)NC(=O)[C@H](CC(=O)O)NC(=O)[C@H](CO)NC(=O)[C@@H](NC(=O)[C@H](Cc1ccccc1)NC(=O)[C@@H](NC(=O)CNC(=O)[C@H](CCC(N)=O)NC(=O)C(C)(C)NC(=O)[C@@H](N)Cc1c[nH]cn1)[C@@H](C)O)[C@@H](C)O)C(C)C)C(=O)N[C@@H](CCC(=O)O)C(=O)NCC(=O)NCC(=O)N1CCC[C@H]1C(=O)N[C@@H](CO)C(=O)N[C@@H](CO)C(=O)NCC(N)=O  CL/F (human, plasma; subcutaneous, 16 mg, multiple doses, patients): 0.5 mL/min
CCOCC(=O)N1CC[C@@H](C)[C@H](C(=O)NCc2nc(-c3ccc(C)nc3)cs2)C1 (racemic)  microsomal CLint (metabolic stability; male Sprague-Dawley rat, liver microsomes; 0.5 µM): 53 µL/min/mg
c1cc(-c2ccc3ncnc(NC4CCOCC4)c3c2)cc(N2CCOCC2)c1  logD (shake flask; aqueous buffer; pH 7.4): 3.3
Cc1cc(S(=O)(=O)N[C@]2(C)C[C@H](N3CCN(CC4CCN(c5ccc6c(c5F)n(C)c(=O)n6C5CCC(=O)NC5=O)CC4)CC3)C2)ccc1Nc1ncc(C(F)(F)F)c(N2CCC[C@](C)(O)C2)n1 (stereo partly drawn)  scaled CLint (metabolic stability; rat, liver microsomes; 1 µM): < 21 mL/min/kg
CN1CCN(c2cccc(-c3ccc4ncnc(Nc5ccc(Cl)c(Cl)c5)c4c3)c2)CC1  logD (shake flask; aqueous buffer; pH 7.4): > 4.1
COCC(=O)N1CCC[C@H](C(=O)NCc2nc(-c3ccc(C#N)cc3)cs2)C1  scaled CLint (metabolic stability; male Sprague-Dawley rat, liver microsomes; 0.5 µM): 30 mL/min/kg
CCC(F)(F)c1cc(N2C(=O)NC(C)(C)C2=O)ccc1F  chromatographic logD (HPLC; pH 7.4): 2.9
CC(C)(N)COCC(=O)N1CCC[C@H](C(=O)NCc2nc(-c3ccc(C(F)(F)F)cc3)cs2)C1  scaled CLint (metabolic stability; male Sprague-Dawley rat, hepatocytes; 0.5 µM): 21 mL/min/kg
Cc1cc(S(=O)(=O)N[C@H]2CC[C@H](N3CCN(CC4CCN(c5cccc6c5n(C)c(=O)n6C5CCC(=O)NC5=O)CC4)CC3)CC2)ccc1Nc1ncc(C(F)(F)F)c(N2CCC[C@](C)(O)C2)n1 (stereo partly drawn)  scaled CLint (metabolic stability; human, liver microsomes; 1 µM): 33 mL/min/kg
C[C@@H](Oc1ccc(S(C)(=O)=O)cc1C(=O)N1C[C@@H]2C[C@]2(c2cc(C(F)(F)F)on2)C1)C(F)(F)F  CL/F (human, plasma; oral, 10 mg, single dose, fasted): 82.9 mL/min
CC1(C(F)F)NC(=O)N(c2ccc(F)c(C(F)(F)F)c2)C1=O (stereo not drawn)  chromatographic logD (HPLC; pH 7.4): 3.2
NCCOCC(=O)N1CCC[C@H](C(=O)NCc2nc(-c3ccc(C(F)(F)F)cc3)cs2)C1  microsomal CLint (metabolic stability; male Sprague-Dawley rat, liver microsomes; 0.5 µM): < 3 µL/min/mg
Cc1cc(S(=O)(=O)NC2CC(N3CC[C@@H](OC4CN(c5cccc6c5n(C)c(=O)n6C5CCC(=O)NC5=O)C4)[C@H](F)C3)C2)ccc1Nc1ncc(C(F)(F)F)c(N2CCC[C@](C)(O)C2)n1 (stereo partly drawn)  scaled CLint (metabolic stability; human, liver microsomes; 1 µM): 28 mL/min/kg
CC1(C)NC(=O)N(c2ccc(F)c(CC(F)(F)F)c2)C1=O  chromatographic logD (HPLC; pH 7.4): 2.7
